Test results: ChEMBL document CHEMBL4616704, “Discovery of an Atropisomeric PI3Kβ Selective Inhibitor through Optimization of the Hinge Binding Motif” (ACS Med Chem Lett, 2020)
Where “and” joins values, the source holds several entries; their conditions need not be identical. Identical values can stand only once.

Experiments:
Cytochrome P450 3A4 = Cytochrome P450 3A4 (Homo sapiens, UniProt P08684); test: Inhibition of human CYP3A4; format: ADME
[1] = Clearance in human hepatocytes at 1 uM measured up to 250 mins by UHPLC-HRMS analysis; format: ADME, cell-based, Hepatocyte; conditions: 250 min, 1 µM
[2] = Dissociation constant, acidic pKa of compound; format: physicochemical
[3] = target: Phosphatidylinositol 4,5-bisphosphate 3-kinase catalytic subunit gamma isoform (Homo sapiens, UniProt P48736); test: Inhibition of human full length p110gamma using PIP2 as substrate after 30 mins in presence of ATP at 2xKm concentration by TR-FRET assay
Phosphatidylinositol 4,5-bisphosphate 3-kinase catalytic subunit gamma isoform, sequence (P48736 whole entry, canonical isoform): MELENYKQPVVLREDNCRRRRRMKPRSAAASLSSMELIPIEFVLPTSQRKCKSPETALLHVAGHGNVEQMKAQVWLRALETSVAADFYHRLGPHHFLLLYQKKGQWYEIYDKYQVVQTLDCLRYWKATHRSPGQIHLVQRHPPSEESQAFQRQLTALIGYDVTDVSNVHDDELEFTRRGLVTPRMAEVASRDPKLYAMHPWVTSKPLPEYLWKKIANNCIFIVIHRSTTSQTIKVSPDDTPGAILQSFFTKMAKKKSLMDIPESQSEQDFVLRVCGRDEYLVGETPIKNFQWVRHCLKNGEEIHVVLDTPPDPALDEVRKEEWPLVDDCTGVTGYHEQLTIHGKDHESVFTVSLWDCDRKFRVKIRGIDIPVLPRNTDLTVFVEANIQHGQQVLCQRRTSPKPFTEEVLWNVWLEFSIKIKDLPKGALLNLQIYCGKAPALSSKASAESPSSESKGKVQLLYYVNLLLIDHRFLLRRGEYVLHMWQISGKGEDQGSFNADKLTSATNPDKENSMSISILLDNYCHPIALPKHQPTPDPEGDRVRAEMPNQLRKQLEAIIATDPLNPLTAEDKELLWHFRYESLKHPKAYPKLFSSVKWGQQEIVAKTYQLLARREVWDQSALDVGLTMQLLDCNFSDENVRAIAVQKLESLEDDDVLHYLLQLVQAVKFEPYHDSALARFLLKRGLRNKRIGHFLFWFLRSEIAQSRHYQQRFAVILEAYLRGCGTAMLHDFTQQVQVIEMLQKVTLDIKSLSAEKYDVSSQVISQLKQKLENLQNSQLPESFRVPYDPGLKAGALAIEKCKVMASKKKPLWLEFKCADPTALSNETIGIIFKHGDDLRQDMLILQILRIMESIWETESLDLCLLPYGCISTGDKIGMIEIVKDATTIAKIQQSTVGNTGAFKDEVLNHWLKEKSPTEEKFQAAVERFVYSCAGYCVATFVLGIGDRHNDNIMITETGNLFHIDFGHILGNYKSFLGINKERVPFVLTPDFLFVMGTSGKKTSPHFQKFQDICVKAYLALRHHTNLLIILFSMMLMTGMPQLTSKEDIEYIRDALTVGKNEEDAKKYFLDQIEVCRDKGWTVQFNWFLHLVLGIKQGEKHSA

[4] = target: PI3-kinase p110-delta/p85-alpha (Homo sapiens, UniProt O00329); test: Inhibition of human p110delta catalytic subunit/p85alpha using PIP2 as substrate after 30 mins in presence of ATP at 2xKm concentration by TR-FRET assay; format: protein-complex assay
PI3-kinase p110-delta/p85-alpha, sequence (P27986 whole entry, canonical isoform): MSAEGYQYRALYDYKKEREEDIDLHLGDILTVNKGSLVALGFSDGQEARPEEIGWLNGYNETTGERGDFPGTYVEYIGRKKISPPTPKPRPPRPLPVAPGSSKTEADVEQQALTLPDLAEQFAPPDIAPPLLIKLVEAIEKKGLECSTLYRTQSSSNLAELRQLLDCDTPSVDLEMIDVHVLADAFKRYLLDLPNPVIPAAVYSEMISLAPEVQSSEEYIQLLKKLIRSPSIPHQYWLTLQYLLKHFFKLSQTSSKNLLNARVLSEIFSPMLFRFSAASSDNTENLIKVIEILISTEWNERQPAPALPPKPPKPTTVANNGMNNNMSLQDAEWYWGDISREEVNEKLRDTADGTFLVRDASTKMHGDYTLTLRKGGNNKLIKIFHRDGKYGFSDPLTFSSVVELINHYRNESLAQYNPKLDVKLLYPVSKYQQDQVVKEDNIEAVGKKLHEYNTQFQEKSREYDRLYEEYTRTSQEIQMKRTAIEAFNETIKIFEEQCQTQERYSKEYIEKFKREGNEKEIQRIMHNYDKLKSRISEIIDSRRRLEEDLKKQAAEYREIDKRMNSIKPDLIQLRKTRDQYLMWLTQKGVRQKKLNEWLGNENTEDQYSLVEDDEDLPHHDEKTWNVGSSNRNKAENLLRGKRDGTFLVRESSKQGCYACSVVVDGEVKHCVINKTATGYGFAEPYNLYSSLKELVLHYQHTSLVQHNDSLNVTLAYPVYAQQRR
PI3-kinase p110-delta/p85-alpha, sequence (O00329 whole entry, canonical isoform): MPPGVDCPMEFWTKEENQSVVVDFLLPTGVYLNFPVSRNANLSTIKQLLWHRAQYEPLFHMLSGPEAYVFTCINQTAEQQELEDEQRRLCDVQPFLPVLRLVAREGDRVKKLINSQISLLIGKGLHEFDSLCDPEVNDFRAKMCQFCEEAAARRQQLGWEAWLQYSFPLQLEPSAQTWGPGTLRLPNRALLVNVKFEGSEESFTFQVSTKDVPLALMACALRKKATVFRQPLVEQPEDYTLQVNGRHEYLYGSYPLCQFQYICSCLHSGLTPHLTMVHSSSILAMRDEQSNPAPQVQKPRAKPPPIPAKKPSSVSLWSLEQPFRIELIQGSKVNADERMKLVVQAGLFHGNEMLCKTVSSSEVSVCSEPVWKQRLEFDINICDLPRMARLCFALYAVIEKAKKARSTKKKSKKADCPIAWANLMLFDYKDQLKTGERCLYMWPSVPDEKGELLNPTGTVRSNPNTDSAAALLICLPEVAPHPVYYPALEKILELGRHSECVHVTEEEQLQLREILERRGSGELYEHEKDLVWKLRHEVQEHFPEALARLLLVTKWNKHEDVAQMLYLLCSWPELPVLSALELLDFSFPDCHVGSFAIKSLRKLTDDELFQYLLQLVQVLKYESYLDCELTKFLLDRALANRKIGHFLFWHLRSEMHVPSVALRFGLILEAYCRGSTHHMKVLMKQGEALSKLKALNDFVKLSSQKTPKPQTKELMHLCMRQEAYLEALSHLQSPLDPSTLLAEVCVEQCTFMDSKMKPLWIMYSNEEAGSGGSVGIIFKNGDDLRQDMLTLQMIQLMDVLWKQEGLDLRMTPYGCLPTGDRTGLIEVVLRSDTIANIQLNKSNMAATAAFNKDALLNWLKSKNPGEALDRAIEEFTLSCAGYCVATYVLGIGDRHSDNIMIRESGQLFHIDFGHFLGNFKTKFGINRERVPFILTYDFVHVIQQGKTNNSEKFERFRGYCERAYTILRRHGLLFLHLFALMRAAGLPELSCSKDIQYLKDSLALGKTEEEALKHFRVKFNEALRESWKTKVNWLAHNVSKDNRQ
Procedure, shortened: (§1)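 Class I PI3K isoforms assayed in vitro for kinase inhibition with ATP at 2Km steady-state concentration; IC50 values averaged over at least 2 determinations.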

[5] = target: PI3-kinase p110-alpha/p85-alpha (Homo sapiens, UniProt P42336); test: Inhibition of human full length p110alpha/p85alpha using PIP2 as substrate after 30 mins in presence of ATP at 2xKm concentration by TR-FRET assay; format: protein-complex assay; procedure, shortened: as §1
PI3-kinase p110-alpha/p85-alpha, sequence (P27986 whole entry): as the sequence (P27986 whole entry, canonical isoform) above
PI3-kinase p110-alpha/p85-alpha, sequence (P42336 whole entry): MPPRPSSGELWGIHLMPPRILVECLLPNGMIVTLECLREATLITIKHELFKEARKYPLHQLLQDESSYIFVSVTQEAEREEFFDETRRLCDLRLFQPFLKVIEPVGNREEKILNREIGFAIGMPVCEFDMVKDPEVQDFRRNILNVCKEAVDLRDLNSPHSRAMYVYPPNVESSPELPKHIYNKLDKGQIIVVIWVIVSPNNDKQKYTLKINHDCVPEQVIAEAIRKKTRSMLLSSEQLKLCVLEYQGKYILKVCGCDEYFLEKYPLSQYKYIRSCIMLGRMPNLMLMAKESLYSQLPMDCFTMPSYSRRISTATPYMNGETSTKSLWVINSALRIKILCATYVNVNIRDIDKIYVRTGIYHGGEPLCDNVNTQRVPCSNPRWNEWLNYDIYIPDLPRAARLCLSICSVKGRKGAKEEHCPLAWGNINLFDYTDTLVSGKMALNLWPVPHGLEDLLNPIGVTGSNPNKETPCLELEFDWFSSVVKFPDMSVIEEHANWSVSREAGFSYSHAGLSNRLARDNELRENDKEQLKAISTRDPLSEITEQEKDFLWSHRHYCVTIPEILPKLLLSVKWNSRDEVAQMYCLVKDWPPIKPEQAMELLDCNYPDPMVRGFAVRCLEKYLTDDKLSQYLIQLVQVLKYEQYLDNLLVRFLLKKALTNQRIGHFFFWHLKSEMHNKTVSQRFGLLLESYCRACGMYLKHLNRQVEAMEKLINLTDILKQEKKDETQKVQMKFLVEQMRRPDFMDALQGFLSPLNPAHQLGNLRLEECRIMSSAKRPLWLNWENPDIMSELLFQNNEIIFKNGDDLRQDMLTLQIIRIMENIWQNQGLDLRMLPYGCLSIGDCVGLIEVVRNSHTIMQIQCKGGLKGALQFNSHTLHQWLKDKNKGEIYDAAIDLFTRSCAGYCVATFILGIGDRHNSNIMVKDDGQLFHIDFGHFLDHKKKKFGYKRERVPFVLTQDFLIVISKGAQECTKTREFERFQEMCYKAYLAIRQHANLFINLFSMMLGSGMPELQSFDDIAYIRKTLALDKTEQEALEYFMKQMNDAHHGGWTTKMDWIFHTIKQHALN

PI3K p110 beta/p85 alpha = PI3K p110 beta/p85 alpha (Homo sapiens, UniProt P42338); test: Inhibition of recombinant human full-length N-terminal His6-tagged p110beta/human recombinant full-length untagged p85alpha expressed in baculovirus infected Sf21 insect cells using PIP2 as substrate after 30 mins in presence of ATP at 2xKm concentration by TR-FRET assay; procedure, shortened: as §1
[6] = target: T1, Phosphatidylinositol 4,5-bisphosphate 3-kinase catalytic subunit beta isoform (Homo sapiens, UniProt P42338); test: Inhibition of PI3Kbeta in PTEN-deficient human PC3 cells assessed as reduction in AKT phosphorylation at Ser473 residue after 2 hrs by mesoscale assay; format: cell-based, PC-3
Procedure, shortened: (§2)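 Cellular readout: pAKT1 Ser473 normalized to total AKT1, expressed as units pAKT1 Ser473 per nanogram total AKT1; cells treated under serum-free conditions.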

[7] = Oral bioavailability in cynomolgus monkey at 5 mg/kg dosed via gavage after 24 hrs by ESI-LC/MS/MS analysis; format: ADME, organism-based, Macaca fascicularis; conditions: in vivo
[8] = Protein binding in Sprague-Dawley rat plasma at 1 mg/kg administered as iv infusion for 30 mins and measured after 24 hrs by ESI-LC/MS/MS analysis; format: ADME, organism-based; conditions: read-out: PPB (converted)
[9] = target: Voltage-gated inwardly rectifying potassium channel KCNH2 (Homo sapiens, UniProt Q12809); test: Inhibition of human ERG
Procedure, shortened: (§3)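 Binding-assay format used to measure inhibition of major human CYP450 enzymes and hERG.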

[10] = Apparent permeability across basolateral to apical side in human Caco2 cells at 10 uM after 1 to 2 hrs by LC/MS/MS analysis; format: ADME, cell-based; conditions: Caco-2
[11] = Genotoxicity in Salmonella typhimurium by Ames test; format: toxicity; conditions: salmonella enterica subsp. enterica serovar typhimurium
[12] = target: T1, Phosphatidylinositol 4,5-bisphosphate 3-kinase catalytic subunit beta isoform; test: Inhibition of PI3Kbeta in PTEN-deficient human LNCAP cells assessed as reduction in AKT phosphorylation at Ser473 residue after 2 hrs by mesoscale assay; format: cell-based; procedure, shortened: as §2
CYP450 = CYP450 (Homo sapiens, UniProt P04798+P05177+P05181+P08684+P10632+P10635+P11509+P11712+P13584+P20813+P20815+P20853+P24462+P24903+P33260+P33261+P51589+P78329+P98187+Q02928+Q08477+Q16678+Q16696+Q5TCH4+Q6VVX0+Q7Z449+Q8TAV3+Q96SQ9+Q9HB55); test: Inhibition of human CYP450; format: ADME, protein assay; procedure, shortened: as §3
[13] = target: T1, Phosphatidylinositol 4,5-bisphosphate 3-kinase catalytic subunit beta isoform; test: Inhibition of PI3Kbeta in PTEN-deficient human LNCaP C4-2 cells assessed as reduction in AKT phosphorylation at Ser473 residue after 2 hrs by mesoscale assay; format: cell-based; procedure, shortened: as §2
[14] = Clearance in cynomolgus monkey at 1 mg/kg administered as iv infusion for 30 mins and measured after 24 hrs by ESI-LC/MS/MS analysis; format: ADME, organism-based, Macaca fascicularis; conditions: in vivo
[15] = Volume of distribution at steady state in cynomolgus monkey at 1 mg/kg administered as iv infusion for 30 mins and measured after 24 hrs by ESI-LC/MS/MS analysis; format: ADME, organism-based, Macaca fascicularis; conditions: in vivo, read-out: Vdss
[16] = target: T1, Phosphatidylinositol 4,5-bisphosphate 3-kinase catalytic subunit beta isoform; test: Inhibition of PI3Kbeta in PTEN-deficient human ZR-75-1 cells assessed as reduction in AKT phosphorylation at Ser473 residue after 2 hrs by mesoscale assay; format: cell-based; procedure, shortened: as §2
[17] = Protein binding in rhesus monkey plasma at 1 mg/kg administered as iv infusion for 30 mins and measured after 24 hrs by ESI-LC/MS/MS analysis; format: ADME, organism-based, Macaca mulatta; conditions: read-out: PPB (converted)
[18] = Protein binding in cynomolgus monkey plasma at 1 mg/kg administered as iv infusion for 30 mins and measured after 24 hrs by ESI-LC/MS/MS analysis; format: ADME, organism-based, Macaca fascicularis; conditions: read-out: PPB (converted)
[19] = target: T1, Phosphatidylinositol 4,5-bisphosphate 3-kinase catalytic subunit beta isoform; test: Inhibition of PI3Kbeta in PTEN-deficient human MDA-MB-415 cells assessed as reduction in AKT phosphorylation at Ser473 residue after 2 hrs by mesoscale assay; format: cell-based; procedure, shortened: as §2
[20] = Protein binding in Beagle dog plasma at 1 mg/kg administered as iv infusion for 30 mins and measured after 24 hrs by ESI-LC/MS/MS analysis; format: ADME, organism-based, Canis lupus familiaris; conditions: read-out: PPB (converted)
[21] = Volume of distribution at steady state in rhesus monkey at 1 mg/kg administered as iv infusion for 30 mins and measured after 24 hrs by ESI-LC/MS/MS analysis; format: ADME, organism-based, Macaca mulatta; conditions: in vivo, read-out: Vdss
[22] = Oral bioavailability in Sprague-Dawley rat at 5 mg/kg dosed via gavage after 24 hrs by ESI-LC/MS/MS analysis; format: ADME, organism-based; conditions: in vivo
[23] = Apparent permeability across apical to basolateral side in human Caco2 cells at 10 uM after 1 to 2 hrs by LC/MS/MS analysis; format: ADME, cell-based; conditions: Caco-2

Cytochrome P450 3A4, sequence (P08684 whole entry): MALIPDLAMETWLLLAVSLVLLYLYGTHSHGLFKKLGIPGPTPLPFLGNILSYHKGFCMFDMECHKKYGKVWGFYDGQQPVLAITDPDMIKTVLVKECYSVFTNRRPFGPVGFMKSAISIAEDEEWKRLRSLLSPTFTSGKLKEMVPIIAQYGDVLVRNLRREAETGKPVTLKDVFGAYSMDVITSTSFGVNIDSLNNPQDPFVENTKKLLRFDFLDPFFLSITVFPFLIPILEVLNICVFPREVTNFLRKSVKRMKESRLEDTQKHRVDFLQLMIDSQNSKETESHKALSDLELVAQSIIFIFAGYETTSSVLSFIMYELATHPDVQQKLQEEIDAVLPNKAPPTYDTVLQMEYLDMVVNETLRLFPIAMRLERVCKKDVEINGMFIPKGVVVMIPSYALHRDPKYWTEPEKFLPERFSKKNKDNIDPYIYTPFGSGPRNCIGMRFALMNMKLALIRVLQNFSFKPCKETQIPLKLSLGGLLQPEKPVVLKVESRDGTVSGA

SMILES	IC50 [3] [µM]	IC50 [4]	IC50 [5] [µM]	also measured
Cc1nc2c(-c3nnc[nH]3)cc(-c3ccncc3)cc2n1-c1ccnc2c(F)ccc(F)c12	> 10			IC50 (Cytochrome P450 3A4): 1 µM; CLH [1]: 4 mL/min/kg and 10.2 mL/min/kg; pKa [2]: 5.3
Cc1cc(-c2cc(-c3nnc[nH]3)c3nc(C)n(-c4ccnc5c(F)ccc(F)c45)c3c2)ccn1	> 10	0.3 µM and 0.122 µM and 1.11 µM		IC50 (Cytochrome P450 3A4): 19 µM; pKa [2]: 5.9
Cc1nc2c(-c3nnc[nH]3)cc(-c3ccnc(C(F)F)c3)cc2n1-c1ccnc2c(F)ccc(F)c12	9.42	0.402 µM	0.68	
Clc1cccc2c(-n3cnc4c(-c5ncn[nH]5)cc(-c5ccncc5)cc43)ccnc12	5.3	0.1 µM	0.35	
Cc1c(-c2cc(-c3nnc[nH]3)c3nc(C)n(-c4ccnc5c(F)ccc(F)c45)c3c2)ccnc1N	> 10	> 10 µM	> 10	IC50 (PI3K p110 beta/p85 alpha): 2.86 µM
Cc1nc2c(-c3nnc[nH]3)cc(-c3ccnc(Cl)c3)cc2n1-c1ccnc2c(F)ccc(F)c12	6.27	0.052 µM	0.075	
Cc1cc(-c2cc(-c3nnc[nH]3)c3nc(C)n(-c4ccnc5c(F)ccc(F)c45)c3c2)cc(N)n1	> 10	2.59 µM	6.84	
CNc1nccc(-c2cc(-c3nnc[nH]3)c3nc(C)n(-c4ccnc5c(F)ccc(F)c45)c3c2)c1F	> 10	> 10 µM	> 10	
Cc1nc2c(-c3nnc[nH]3)cc(-c3c(F)cnc(N)c3F)cc2n1-c1ccnc2c(F)ccc(F)c12	> 10	1.66 µM	2.52	
Cc1nc2c(-c3nnc[nH]3)cc(-c3ccnc(N)c3Cl)cc2n1-c1ccnc2c(F)ccc(F)c12	> 10	0.297 µM	0.89	
Cc1cc(C(C)Nc2ccccc2)c2nc(N3CCOCC3)cc(=O)n2c1 (stereo unspecified)	> 10	0.5 µM	7.6	
Cc1nccc(-c2cc(-c3nnc[nH]3)c3nc(C)n(-c4ccnc5c(F)ccc(F)c45)c3c2)n1	2.72	0.035 µM	0.055	
Cc1nc2c(-c3nnc[nH]3)cc(-c3cc(N)ncc3F)cc2n1-c1ccnc2c(F)ccc(F)c12	> 10	0.302 µM	1.5	
Cc1cc(-c2cc(-c3nnc[nH]3)c3nc(C)n(-c4ccnc5c(F)ccc(F)c45)c3c2)ncn1	> 10	1.14 µM	1.27	
Clc1cccc2c(-n3cnc4c(-c5nnc[nH]5)cc(N5CCOCC5)cc43)ccnc12	0.35	0.012 µM	0.06	
Cc1nc2c(-c3nnc[nH]3)cc(-c3ccnc(N)c3F)cc2n1-c1ccnc2c(F)ccc(F)c12				EC50 [6]: 0.009 µM; bioavailability [7]: 64%; fraction unbound at 24 h [8]: 0.19; IC50 [9]: > 25 µM; Papp B→A at 10 µM [10]: 31 ×10⁻⁶ cm/s; Activity [11]: Non-Toxic; IC50 (Cytochrome P450 3A4): > 25 µM; EC50 [12]: 0.053 µM; IC50 (CYP450): > 25 µM; EC50 [13]: 0.015 µM; pKa [2]: 4.8; clearance [14]: 2.17 mL/min/kg; Vd [15]: 0.5 L/kg; EC50 [16]: 0.006 µM; fraction unbound at 24 h [17]: 0.07; fraction unbound at 24 h [18]: 0.06; EC50 [19]: 0.012 µM; fraction unbound at 24 h [20]: 0.08; Vd [21]: 0.6 L/kg; bioavailability [22]: 60%
C[C@@H](Nc1cc(F)cc(F)c1)c1cc(C(=O)N(C)C)cc2c(=O)cc(N3CCOCC3)oc12 [AZD-8186]	6	0.036 µM	0.45	
Cc1nc2c(-c3nnc[nH]3)cc(-c3ccnc(N)c3)cc2n1-c1ccnc2c(F)ccc(F)c12	> 10			Papp B→A at 10 µM [10]: 18 ×10⁻⁶ cm/s; IC50 (Cytochrome P450 3A4): > 25 µM; pKa [2]: 6.1; Papp A→B at 10 µM [23]: 1.7 ×10⁻⁶ cm/s
